Source: ChEMBL document CHEMBL1921792, “Synthesis and anticonvulsant activity of trans- and cis-2-(2,6-dimethylphenoxy)-N-(2- or 4-hydroxycyclohexyl)acetamides and their amine analogs” (Bioorg Med Chem, 2011)
The source made the active and inactive calls.

Key:
Rattus norvegicus [1] = test: Neurotoxicity in rat assessed as neurological deficit at 30 mg/kg, ip after 4 hrs; assay type: toxicity, organism-based; set-up: dose 30 mg/kg, route intraperitoneal; conditions: in vivo
Outline: (§1)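 Rats given the compound, suspended in 0.5% methylcellulose, by the stated route and dose. Neurological deficit was recorded at the listed times as ataxia and loss of placing response and muscle tone. Reported as number of rats showing toxicity/number tested.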

Rattus norvegicus [2] = test: Anticonvulsant activity in rat assessed as protection against maximal electric shock-induced seizures at 30 mg/kg, ip after 4 hrs; assay type: functional, organism-based; set-up: dose 30 mg/kg
Outline: (§2)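 Time-to-peak-effect assay: MES protection read at 0.25–4 h after dosing. Mice ip (60–130 mg/kg), rats po (15 or 30 mg/kg) or ip (30 mg/kg). Groups of 4–8; result is protected/tested.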

Rattus norvegicus [3] = test: Neurotoxicity in rat assessed as neurological deficit at 30 mg/kg, po after 0.5 hrs […]; assay type: toxicity, organism-based; set-up: dose 30 mg/kg, route oral; conditions: in vivo; outline: as §1
Rattus norvegicus [4] = test: Neurotoxicity in rat assessed as neurological deficit at 30 mg/kg, po after 1 hr […]; assay type: toxicity, organism-based; set-up: dose 30 mg/kg, route oral; conditions: in vivo; outline: as §1
Mus musculus [5] = test: Neurotoxicity in mouse assessed as inability to maintain equilibrium on rotarod at 100 mg/kg, ip after 0.5 hrs by rotarod test; assay type: toxicity, organism-based; set-up: dose 100 mg/kg, route intraperitoneal; conditions: in vivo
Outline: (§3)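 Drug given ip to mice as a suspension in 0.5% methylcellulose. At the stated time after dosing, each mouse was placed on a 1 inch knurled rod turning at 6 rpm. Neurotoxicity = inability to stay balanced at least 1 min in each of three trials. Scored as animals toxic/animals tested in small groups.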

Mus musculus [6] = test: Anticonvulsant activity against subcutaneous pentylenetetrazole-induced seizures in mouse at 30 mg/kg, ip after 0.5 hrs; assay type: functional, organism-based; set-up: dose 30 mg/kg
Outline: (§4)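 Phase I screen in mice. Compound given ip as a suspension in 0.5% methylcellulose, read at 30 min and 4 h. Pentylenetetrazole 85 mg/kg in 0.9% NaCl was injected sc into the posterior midline and animals watched ≥30 min. Protection meant no clonic spasm lasting ≥5 s. Groups of 1–8 animals; result is protected/tested.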

Mus musculus [7] = test: Anticonvulsant activity in mouse assessed as protection against maximal electric shock-induced seizures at 3 mg/kg, ip after 0.5 hrs; assay type: functional, organism-based; set-up: dose 3 mg/kg
[8] = Neurotoxicity in po dosed rat assessed as neurological deficit […]; assay type: toxicity, organism-based; conditions: in vivo
Outline: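 Rats dosed orally with a suspension in 0.5% methylcellulose. Neurological deficit judged by ataxia and loss of placing response and muscle tone.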

Rattus norvegicus [9] = test: Neurotoxicity in rat assessed as neurological deficit at 30 mg/kg, po after 4 hrs by rotarod test; assay type: toxicity, organism-based; set-up: dose 30 mg/kg, route oral; conditions: in vivo; outline: as §1
Mus musculus [10] = test: Neurotoxicity in mouse assessed as inability to maintain equilibrium on rotarod at 300 mg/kg, ip after 0.5 hrs by rotarod test; assay type: toxicity, organism-based; set-up: dose 300 mg/kg, route intraperitoneal; conditions: in vivo; outline: as §3
Mus musculus [11] = test: Anticonvulsant activity against […] in mouse assessed as increase in tonic threshold at 28 mg/kg, ip by threshold tonic extension test; assay type: functional, organism-based; set-up: dose 28 mg/kg
Outline: (§5)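 Threshold tonic extension test in mice. The compound was given ip, then pentylenetetrazol was infused until the first twitch and the first clonus. PTZ dose was calculated from the infusion speed. Mean of 8 animals ± S.E.M.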

Mus musculus [12] = test: Neurotoxicity in mouse assessed as inability to maintain equilibrium on rotarod at 30 mg/kg, ip after 4 hrs by rotarod test; assay type: toxicity, organism-based; set-up: dose 30 mg/kg, route intraperitoneal; conditions: in vivo; outline: as §3
[13] = Neurotoxicity in ip dosed mouse assessed as inability to maintain equilibrium on rotarod by rotarod test; assay type: toxicity, organism-based; conditions: in vivo
Outline: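 Mice dosed ip with a suspension in 0.5% methylcellulose, then placed on a 1 inch knurled plastic rod rotating at 6 rpm. Toxicity = failure to keep equilibrium for at least 1 min in each of three trials.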

Mus musculus [14] = test: Anticonvulsant activity in mouse assessed as protection against maximal electric shock-induced seizures at 30 mg/kg, ip after 4 hrs; assay type: functional, organism-based; set-up: dose 30 mg/kg
Outline: (§6)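 Phase I maximal electroshock screen in mice. Compound given ip as a suspension in 0.5% methylcellulose at 30, 100 or 300 mg/kg, tested at 30 min and 4 h. Small groups (1–8); result is number protected/number tested.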

Rattus norvegicus [15] = test: Anticonvulsant activity in ip dosed rat assessed as time to show peak effect of protection against maximal electric shock-induced seizures; assay type: functional; outline: as §2
Rattus norvegicus [16] = test: Anticonvulsant activity in rat assessed as protection against maximal electric shock-induced seizures at 30 mg/kg, ip after 1 hr; assay type: functional, organism-based; set-up: dose 30 mg/kg; outline: as §2
Mus musculus [17] = test: Neurotoxicity in mouse assessed as inability to maintain equilibrium on rotarod at 10 mg/kg, ip after 0.5 hrs by rotarod test; assay type: toxicity, organism-based; set-up: dose 10 mg/kg, route intraperitoneal; conditions: in vivo
Mus musculus [18] = test: Anticonvulsant activity against […] in mouse assessed as increase in tonic threshold at 8 mg/kg, ip by threshold tonic extension test; assay type: functional, organism-based; set-up: dose 8 mg/kg; outline: as §5
Mus musculus [19] = test: Anticonvulsant activity against subcutaneous pentylenetetrazole-induced seizures in mouse at 100 mg/kg, ip after 0.5 hrs; assay type: functional, organism-based; set-up: dose 100 mg/kg; outline: as §4
Rattus norvegicus [20] = test: Anticonvulsant activity in rat assessed as protection against maximal electric shock-induced seizures at 30 mg/kg, ip after 0.25 hrs; assay type: functional, organism-based; set-up: dose 30 mg/kg; outline: as §2
Rattus norvegicus [21] = test: Neurotoxicity in rat assessed as neurological deficit at 30 mg/kg, po after 2 hrs […]; assay type: toxicity, organism-based; set-up: dose 30 mg/kg, route oral; conditions: in vivo; outline: as §1
Mus musculus [22] = test: Anticonvulsant activity in ip dosed mouse assessed as protection against maximal electric shock-induced seizures; assay type: functional; conditions: Mus musculus, ip; read-out: ED50
Rattus norvegicus [23] = test: Neurotoxicity in rat assessed as neurological deficit at 30 mg/kg, ip after 2 hrs; assay type: toxicity, organism-based; set-up: dose 30 mg/kg, route intraperitoneal; conditions: in vivo; outline: as §1
Rattus norvegicus [24] = test: Anticonvulsant activity in rat assessed as protection against maximal electric shock-induced seizures at 30 mg/kg, ip after 2 hrs; assay type: functional, organism-based; set-up: dose 30 mg/kg; outline: as §2
Mus musculus [25] = test: Neurotoxicity in mouse assessed as inability to maintain equilibrium on rotarod at 30 mg/kg, ip after 0.5 hrs by rotarod test; assay type: toxicity, organism-based; set-up: dose 30 mg/kg, route intraperitoneal; conditions: in vivo; outline: as §3
Mus musculus [26] = test: Anticonvulsant activity in mouse assessed as protection against maximal electric shock-induced seizures at 30 mg/kg, ip after 0.5 hrs; assay type: functional, organism-based; set-up: dose 30 mg/kg; outline: as §6
Rattus norvegicus [27] = test: Anticonvulsant activity in rat assessed as protection against maximal electric shock-induced seizures at 30 mg/kg, po after 4 hrs; assay type: functional, organism-based; set-up: dose 30 mg/kg
Outline: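 MES test in rats dosed orally at 30 mg/kg as a suspension in 0.5% methylcellulose, read at 0.25–4 h. Four rats per time point; result is protected/tested.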

Mus musculus [28] = species on record: Mus musculus; test: Protective index, ratio of TD50 for neurotoxicity in mouse to ED50 for inhibition of maximal electroshock-induced seizures in mouse; assay type: functional
Rattus norvegicus [29] = test: Anticonvulsant activity in rat assessed as protection against maximal electric shock-induced seizures at 30 mg/kg, ip after 0.5 hrs; assay type: functional, organism-based; set-up: dose 30 mg/kg; outline: as §2
Rattus norvegicus [30] = test: Anticonvulsant activity in po dosed rat assessed as protection against maximal electric shock-induced seizures; assay type: functional
Rattus norvegicus [31] = test: Neurotoxicity in rat assessed as neurological deficit at 30 mg/kg, po after 0.25 hrs […]; assay type: toxicity, organism-based; set-up: dose 30 mg/kg, route oral; conditions: in vivo; outline: as §1
Rattus norvegicus [32] = species on record: Rattus norvegicus; test: Protective index, ratio of TD50 for neurotoxicity in rat to ED50 for inhibition of maximal electroshock-induced seizures in rat; assay type: functional
Rattus norvegicus [33] = test: Neurotoxicity in rat assessed as neurological deficit at 30 mg/kg, ip after 1 hr; assay type: toxicity, organism-based; set-up: dose 30 mg/kg, route intraperitoneal; conditions: in vivo; outline: as §1
Mus musculus [34] = test: Neurotoxicity in mouse assessed as inability to maintain equilibrium on rotarod at 3 mg/kg, ip after 0.5 hrs by rotarod test; assay type: toxicity, organism-based; set-up: dose 3 mg/kg, route intraperitoneal; conditions: in vivo
Mus musculus [35] = test: Anticonvulsant activity against subcutaneous pentylenetetrazole-induced seizures in mouse at 30 mg/kg, ip after 4 hrs; assay type: functional, organism-based; set-up: dose 30 mg/kg; outline: as §4

Cc1cccc(C)c1OCCNC1CCCCC1O (racemic)
Activity (Rattus norvegicus [1]): Non-toxic | Activity (Rattus norvegicus [2]): inactive | Activity (Rattus norvegicus [3]): Non-toxic | Activity (Rattus norvegicus [4]): Non-toxic | Activity (Mus musculus [5]): Toxic | Activity (Mus musculus [6]): inactive | Activity (Mus musculus [7]): inactive | TD50 [8]: > 500 mg/kg | Activity (Rattus norvegicus [9]): Non-toxic | Activity (Mus musculus [10]): Toxic | Activity (Mus musculus [11]): inactive | Activity (Mus musculus [12]): Non-toxic | TD50 [13]: 28.4 mg/kg | Activity (Mus musculus [14]): inactive | Time (Rattus norvegicus [15]): 0.25 h | Activity (Rattus norvegicus [16]): Active | Activity (Mus musculus [17]): Non-toxic | Activity (Mus musculus [18]): inactive | Activity (Mus musculus [19]): inactive | Activity (Rattus norvegicus [20]): Active | Activity (Rattus norvegicus [21]): Non-toxic | ED50 (Mus musculus [22]): 7.73 mg/kg | Activity (Rattus norvegicus [23]): Non-toxic | Activity (Rattus norvegicus [24]): inactive | Activity (Mus musculus [25]): Toxic | Activity (Mus musculus [26]): Active | Activity (Rattus norvegicus [27]): inactive | Ratio TD50/ED50 (Mus musculus [28]): 3.9 | Activity (Rattus norvegicus [29]): Active | ED50 (Rattus norvegicus [30]): 26.2 mg/kg | Activity (Rattus norvegicus [31]): Non-toxic | Ratio TD50/ED50 (Rattus norvegicus [32]): >19.06 | Activity (Rattus norvegicus [33]): Non-toxic | Activity (Mus musculus [34]): Non-toxic | Activity (Mus musculus [35]): inactive
